Assay results from different studies.
Each line is one published result; the experiments were not run side by side.
Target: Serine/threonine-protein kinase TBK1 (TBK1, Homo sapiens, UniProt Q9UHD2)
Sequence (Q9UHD2 1-729, as in one of the studies): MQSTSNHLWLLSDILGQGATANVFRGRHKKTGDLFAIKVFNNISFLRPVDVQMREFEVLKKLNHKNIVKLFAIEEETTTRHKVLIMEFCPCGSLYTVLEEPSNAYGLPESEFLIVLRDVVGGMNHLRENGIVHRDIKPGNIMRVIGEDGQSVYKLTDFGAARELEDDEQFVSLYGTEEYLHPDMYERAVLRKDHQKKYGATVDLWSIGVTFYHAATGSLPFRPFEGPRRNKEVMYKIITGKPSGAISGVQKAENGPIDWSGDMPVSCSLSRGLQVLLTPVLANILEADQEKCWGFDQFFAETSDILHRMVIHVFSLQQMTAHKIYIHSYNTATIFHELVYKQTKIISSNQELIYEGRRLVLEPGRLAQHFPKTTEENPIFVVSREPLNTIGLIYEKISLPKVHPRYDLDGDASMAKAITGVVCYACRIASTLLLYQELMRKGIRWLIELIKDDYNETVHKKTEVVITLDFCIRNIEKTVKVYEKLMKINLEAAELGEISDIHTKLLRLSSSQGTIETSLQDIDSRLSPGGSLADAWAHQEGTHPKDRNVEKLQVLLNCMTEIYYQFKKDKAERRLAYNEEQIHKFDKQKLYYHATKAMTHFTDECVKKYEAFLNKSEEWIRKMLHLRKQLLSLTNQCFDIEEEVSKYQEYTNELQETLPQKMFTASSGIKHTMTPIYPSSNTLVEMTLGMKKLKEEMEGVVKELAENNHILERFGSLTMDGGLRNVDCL

Structure (SMILES)	test	setting	quantity	result
Cn1cc(-c2cc(F)cc(N3CCn4c(cc5c4CCCC5)C3=O)c2CO)cc(Nc2ccc(N3CCN(C4COC4)CC3)cn2)c1=O	enzyme activity, inhibitor	0.1 µM	inhibition	18%
C#Cc1n[nH]c2c(-c3cn([C@@H](C)c4ccccc4)c(=O)[nH]c3=O)cc(F)cc12	enzyme activity, inhibitor	0.1 µM	inhibition	4.4%
COc1cc(Nc2ncc(F)c(Nc3ccc4c(n3)NC(=O)C(C)(C)O4)n2)cc(OC)c1OC	binding	10 µM	inhibition	100%
O=c1[nH]c2ccccc2n1C1CCN(Cc2ccc(-c3[nH]c4cc5ncnc5cc4nc3-c3ccccc3)cc2)CC1	cell-free assay	0.5 µM	remaining signal	92.7%
Cc1nn(C)cc1-c1nc2c(N3CCN(Cc4ccc(Cl)cc4)CC3)c(Cl)cnc2[nH]1	binding, competition with immobilised ligand	1 µM	remaining binding	90%
Cn1cc(-c2cccc(N3CCc4c(sc5c4CC(C)(C)C5)C3=O)c2CO)cc(Nc2ccncn2)c1=O	enzyme activity, inhibitor	1 µM	inhibition	4%
COc1ncccc1-c1cnn2ccc(N3CCN(C(=O)OC(C)C)CC3)nc12	binding, competition with immobilised ligand	1 µM	remaining binding	78%
N#CC1(c2ccccn2)CCN(Cc2cc(C(=O)O)c(=O)n3ccccc23)CC1	cell-free assay, competition with immobilised ligand	1 µM	remaining binding	98%
C#Cc1n[nH]c2c(-c3cn(C(C)c4ccccn4)c(=O)[nH]c3=O)cc(F)cc12 (centres unmarked)	enzyme activity, inhibitor	1 µM	inhibition	6.5%
CC(C)(C)c1cc(C=C(C#N)C#N)cc(Br)c1O	enzyme activity, inhibitor	0.5 µM	remaining activity	90.2%
Cn1cncc1[C@](O)(COc1ccc(C#N)cc1-c1ccc(OC(F)(F)F)cc1)c1ccc(C#N)cc1	cell-free assay, competition with immobilised ligand	1 µM	remaining binding	100%
